Screening results: PubChem BioAssay, several laboratories
H9c2 TAG inh = reduces triacylglycerol accumulation in H9c2 cells. inhibition, % at 12.5 µM. Nile Red lipid (TAG) fluorescence; cells loaded with 200 µM oleic acid. 230,000 tested, 0.66% active;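 active means pattern-corrected inhibition of lipid staining of at least 50% with the nuclear-stain viability signal not falling by more than 50%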
Efflux pump inh = blocks antifungal efflux pumps in multiplex yeast assay; 330,000 tested, 0.44% active; S. cerevisiae Candida pump triplex, Nile Red efflux; inhibition, % at 10 µM;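 active means plate passing quality check with inhibition over a set limit, or well fluorescence over plate mean plus 4 SD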;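 further: Nile Red retained in pooled yeast measured as flow cytometry median fluorescence; higher means more Nile Red kept so more efflux inhibition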
SMARCA2 activ = increases SMARCA2 function in MMTV reporter cells; MG213 cells, MMTV-luciferase reporter, dexamethasone, overnight; activation, % at 9.1 µM; 370,000 tested, 1% active; AID 652017; in the data active means activation above about 7.8%
TbMetRS inhib = Trypanosoma brucei MetRS inhibition; purified T. brucei MetRS, ATP depletion, Kinase-Glo luminescence; inhibition, % at 11.9 µM; 360,000 tested, 0.4% active;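 active means inhibition above a per-plate cutoff of the control wells' mean inhibition plus 3 SD, cut at about 5.5% in these data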
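assay system = parasite MetRS enzyme | timing = 15 min preincubation, 2 h reaction, all 25 °C | evaluation = percent inhibition relative to median high and low control wells | medium = HEPES buffer containing pyrophosphatase, BSA, spermine, DTT | compound = single dose, 11.9 µM final nominal, 0.9% final DMSO | detection = Kinase-Glo luminescence, ATP depletion format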
AHR act = activators of human aryl hydrocarbon receptor | P35869 | AHR-responsive luciferase reporter cells, luminescence | activation, % at 5 µM | 320,000 tested, 2.5% active; in the data active means activation above about 47%
AHR act cf = human AHR activation, confirmation; shares compounds with AHR act; human cells, AHR-responsive luciferase reporter, luminescence; activation, % at 9 µM; 2,300 tested, 87% active; AID 2845; in the data active means activation above about 49%;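 further: HepG2 hepatoma cells carrying a DRE-driven firefly luciferase reporter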
PXR act counter = activates human PXR in AHR activator counter-screen | activation, % at 11.6 µM | AID 434939 | shares compounds with AHR act | cell-based PXR reporter, luciferase luminescence | 2,300 tested, 88% active; in the data active means activation above about 11%;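 further: human hepatoma DPX-2 cells expressing full-length human PXR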
Cmpd fluor yeast = compound fluorescence in yeast efflux pump counter-screen; fluorescence ratio to DMSO, % at 10 µM; shares compounds with Efflux pump inh; 1,700 tested, 4% active; AID 588517; S. cerevisiae AD/pABC3, flow cytometry;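 active means fluorescence ratio to DMSO above its plate's cutoff, the plate mean ratio plus 5 SD, cut at about 210% in these data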;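 further: unstained yeast with no Nile Red so the signal is compound autofluorescence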
CaMdr1 efflux inh = Candida Mdr1 efflux pump inhibition. S. cerevisiae AD/CaMDR1, Nile Red efflux, flow cytometry. 1,700 tested, 1% active. shares compounds with Efflux pump inh. inhibition, % at 10 µM; in the data active means inhibition above about 26%;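 further: higher means more Nile Red retained so more efflux inhibition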
CaCdr2 efflux inh = blocks the Candida albicans Cdr2 efflux pump in yeast; AID 588520; S. cerevisiae AD/CaCDR2, Nile Red retention, flow cytometry; shares compounds with Efflux pump inh; Nile Red retention ratio vs DMSO, % at 10 µM; 1,700 tested, 4% active; in the data active means Nile Red retention ratio vs DMSO above about 190%;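 further: higher ratio means more blocking of Cdr2 efflux of the dye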
Cdr1 pump inh = Candida Cdr1 efflux pump inhibition | S. cerevisiae AD/CaCDR1, Nile Red efflux, flow cytometry | inhibition, % at 10 µM | 1,700 tested, 1% active | shares compounds with Efflux pump inh;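 active means inhibition above the screen-wide mean plus twice its standard deviation, cut at about 32% in these data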
SMARCA2 act conf = SMARCA2 activation, confirmation screen. activation, % at 9.1 µM. MG213 cells, MMTV-luciferase with dexamethasone, luminescence, overnight; MG213 cells expressing E1A, Rb sequestered; DMSO wells 0%, reference activator 100%. shares compounds with SMARCA2 activ. 3,500 tested, 30% active;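 active means activation above its plate's cutoff, the mean activation of tested wells plus 3 SD, cut at about 7.9% in these data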
GAL4-VP16 Luc = activates GAL4-VP16 luciferase, flagging SMARCA2 activator hits. HEK293 GAL4-VP16 pG5luc reporter, luciferase luminescence; scaled: DMSO wells 0%, SAHA wells 100%. shares compounds with SMARCA2 activ. AID 686939. 3,500 tested, 41% active. activation, % at 9.1 µM;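 active means activation above the solvent-only control well mean plus 3 SD, averaged across control plates, cut at about 5.2% in these data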
Each line names hits and unclear results; the compound was inactive in the other large screens (follow-up assays come after a bar, where shown). An excerpt weighted towards active compounds, which were near 4.1% of everything screened.

COc1ccc(-n2nc3ccccc3n2)cc1	none
c1ccc(C2=NNC(=NC3CC3)SC2)cc1	none (no result: H9c2 TAG inh)
COc1ccc(C(=O)OCCCN(C)C2CN(Cc3cn(Cc4ccc([N+](=O)[O-])cc4)nn3)S(=O)(=O)C2)cc1OC (stereo unspecified)	none (no result: H9c2 TAG inh, Efflux pump inh, TbMetRS inhib, AHR act)
CC(=O)Nc1ccc2c(c1)C(=O)c1ccccc1C2=O	SMARCA2 activ 9.4, AHR act 152.2 | AHR act cf 120.9 | PXR act counter 34.9 | SMARCA2 act conf 18.9 | GAL4-VP16 Luc 11.3
CCN(CC)c1ccc(C=N/C(C#N)=C(\N)C#N)cc1	Efflux pump inh 0.7, SMARCA2 activ 8.8 (no result: H9c2 TAG inh) | Cmpd fluor yeast inactive | CaMdr1 efflux inh inactive | CaCdr2 efflux inh 348 | Cdr1 pump inh inactive | SMARCA2 act conf inactive | GAL4-VP16 Luc 7.5
C/C(C=NNC(=O)c1cc(-c2ccc(Cl)cc2)n[nH]1)=C\c1ccccc1	none (no result: H9c2 TAG inh, Efflux pump inh, TbMetRS inhib, AHR act)
CCn1cc(C(=O)NCCCN2CCCC2)c(=O)c2cc(S(=O)(=O)N3CCc4ccccc4C3)ccc21	Efflux pump inh 1.1 | Cmpd fluor yeast inactive | CaMdr1 efflux inh inactive | CaCdr2 efflux inh inactive | Cdr1 pump inh inactive
COc1ccc(/C(O)=C2\C(=O)C(=O)N(CCN(C)C)C2c2cccc(OC)c2OC)cc1 (stereo unspecified)	Efflux pump inh 6.5, SMARCA2 activ 9.6 (no result: H9c2 TAG inh) | Cmpd fluor yeast inactive | CaMdr1 efflux inh inactive | CaCdr2 efflux inh inactive | Cdr1 pump inh inactive
CC(C)N1CCCCC(NC(=O)Cc2ccccc2)C1=O (stereo unspecified)	none (no result: H9c2 TAG inh, Efflux pump inh, TbMetRS inhib, AHR act)
CC(C)NC(=O)N[C@H]1C[C@@H]2O[C@H](CO)CC[C@@H]2O[C@@H]1CCc1ccc(-c2ccccc2F)cc1	none (no result: H9c2 TAG inh, Efflux pump inh, TbMetRS inhib, AHR act)
CCn1c(/C=C/c2ccc(O)c(O)c2)nc2ccccc2c1=O	Efflux pump inh 1.0 (no result: AHR act) | Cmpd fluor yeast inactive | CaMdr1 efflux inh inactive | CaCdr2 efflux inh inactive | Cdr1 pump inh inactive
O=C(Cc1c[nH]c2ccccc12)Nc1ccc(Nc2cccnc2)c(-c2ccc(F)c(F)c2)c1	none (no result: H9c2 TAG inh, Efflux pump inh, TbMetRS inhib, AHR act)
COc1cc(C2Nc3ccccc3C(=O)N2c2ccc(Cl)cc2)c(Cl)cc1OCC(=O)O (stereo unspecified)	SMARCA2 activ 10.4, AHR act 115.9 (no result: H9c2 TAG inh) | AHR act cf 88.6 | PXR act counter 15.2 | SMARCA2 act conf 12.0 | GAL4-VP16 Luc 9.5
Cn1c(=O)c(=O)n(C)c2cc(S(=O)(=O)N3CCN(Cc4ccc5c(c4)OCO5)CC3)ccc21	none (no result: H9c2 TAG inh, Efflux pump inh, TbMetRS inhib, AHR act)
CC(CCN1CCC(C(O)(c2ccccc2)c2ccccc2)CC1)Oc1cccc(F)c1 (stereo unspecified)	none (no result: H9c2 TAG inh, Efflux pump inh, TbMetRS inhib, AHR act)
COc1ccc2c(c1)CC/C(=C/c1ccco1)C2=O	Efflux pump inh 20, SMARCA2 activ 20 (no result: H9c2 TAG inh) | Cmpd fluor yeast inactive | CaMdr1 efflux inh inactive | CaCdr2 efflux inh inactive | Cdr1 pump inh inactive | SMARCA2 act conf inactive | GAL4-VP16 Luc 12
CCOCCCNC(=O)/C(C#N)=C/c1ccc([N+](=O)[O-])o1	Efflux pump inh 0.9, SMARCA2 activ 12 | Cmpd fluor yeast inactive | CaMdr1 efflux inh inactive | CaCdr2 efflux inh inactive | Cdr1 pump inh inactive | SMARCA2 act conf inactive | GAL4-VP16 Luc inactive
